# Screens from PubChem.
# SENP6 block – inhibitors of human SENP6 protease | 330,000 tested, 1.8% active | Recombinant SENP6 catalytic domain, aminoluciferin luminescence | AID 2599 | Q9GZR1 | inhibition, % at 10 µM;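 active = inhibition above about 50% at the single tested dose, limit read from the data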
# HSP90 inh – HSP90 refolding inhibition in rabbit reticulocyte lysate; luciferase refolding luminescence, 3 h; inhibition, % at 5.6 µM; 290,000 tested, 0.91% active; AID 1789;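 active = inhibition above the screen-wide mean plus 3 SD, computed separately per campaign, cut at about 16% in these data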;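 also: inhibitors lower the luminescence because luciferase stays unfolded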
# SENP7 block – blocks the human protease SENP7; Q9BQF6; recombinant SENP7, Z-RLRGG-aminoluciferin luminescence, 40 min; inhibition, % at 5 µM; 330,000 tested, 1.5% active;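 active = inhibition above about 50% at the single test dose, limit read from the data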
# SENP8 block-1 – inhibitors of human SENP8 protease; recombinant SENP8, Nedd8 substrate fluorescence; inhibition, % at 20 µM; Q96LD8; 360,000 tested, 0.64% active; AID 602440; in the data active = inhibition mostly above about 40%, no sharp cut-off; inactive = mostly below about 27%
# Target sequence (Q96LD8 whole entry, looked up): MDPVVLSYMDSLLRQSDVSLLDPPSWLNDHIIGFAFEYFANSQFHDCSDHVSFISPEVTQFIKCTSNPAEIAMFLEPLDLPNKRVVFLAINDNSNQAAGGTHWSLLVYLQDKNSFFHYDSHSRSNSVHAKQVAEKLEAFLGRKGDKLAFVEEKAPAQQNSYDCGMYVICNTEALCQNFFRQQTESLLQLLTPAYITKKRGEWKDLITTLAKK
# SENP8 block-2 – inhibitors of human SENP8 protease. Q96LD8. purified SENP8, Z-RLRGG-aminoluciferin cleavage, luminescence. inhibition, % at 10 µM. 330,000 tested, 1.2% active. AID 2540; in the data active = inhibition above about 50%
# SENP1 inh – blocks the human SENP1 SUMO protease catalytic domain; Q9P0U3; recombinant SENP1 catalytic domain, CyPet-SUMO1-YPet FRET cleavage; inhibition, % at 10 µM; 360,000 tested, 0.21% active; AID 624204;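 active = inhibition at least 30% at 10 µM, raw YFP signal under a set limit, fluorescence ratio 0.5 to 1.5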
# Target sequence (Q9P0U3 419-644 limits assumed): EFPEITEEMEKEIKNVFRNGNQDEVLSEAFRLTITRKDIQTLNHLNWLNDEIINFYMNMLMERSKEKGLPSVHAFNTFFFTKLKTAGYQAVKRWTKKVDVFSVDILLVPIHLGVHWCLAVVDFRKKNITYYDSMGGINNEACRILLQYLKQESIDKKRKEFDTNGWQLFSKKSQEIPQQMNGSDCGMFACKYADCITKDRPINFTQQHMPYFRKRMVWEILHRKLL
#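 Test system: hSENP1 catalytic domain, recombinant; Amount: 20 pM final SENP1 enzyme; Medium: Tris pH 8 buffer plus EDTA, NaCl, BME, BSA, NP40, catalase; Schedule: 50 min enzyme reaction, room temperature, light-protected; Technique: FRET fluorescence in CFP and YFP emission channels; Controls: no-enzyme wells low, DMSO-plus-enzyme wells high control.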
# SENP8 inh conf – SENP8 (human) inhibition, single concentration confirmation; inhibition, % at 25 µM; 1,400 tested, 15% active; AID 624319; shares compounds with SENP8 block-1; purified SENP8, Nedd8-AMC/pro-Nedd8 cleavage fluorescence, 30 min; in the data active = inhibition mostly above about 39%, no sharp cut-off; inactive = mostly below about 34%
# Numbers stand for hits; 0 = inactive; - = not tested or not shown; ! = not confirmed by another sample. The list is not random: actives were taken first. Their share in the collection is about 2.9%.
SMILES,SENP6 block,HSP90 inh,SENP7 block,SENP8 block-1,SENP8 block-2,SENP1 inh,SENP8 inh conf
O=C(c1ccco1)n1c(=S)nc2ccccn21,0,0,0,0,0,0,-
Cc1ccc(NC(=O)c2sc(N)nc2-c2ccc([N+](=O)[O-])cc2)c(C)c1,0,0,0,45,0,0,0
O=C(Nc1cccc(/C=C/c2nc3ccccc3c(=O)[nH]2)c1)c1ccccc1Cl,0,0,0,0,0,0,-
COc1ccc(-c2cc(=O)c3cc(C)ccc3[nH]2)cc1,0,0,0,0,0,0,-
O=C(NCCS(=O)(=O)N1CCN(c2cccc(Cl)c2)CC1)c1ccco1,0,-,0,0,0,0,-
O=C(Nc1c(-c2ccccc2)[nH][nH]c1=O)c1ccco1,-,-,-,64,-,0,0
CC(=O)Nc1ccc2nc(-c3ccccc3)cn2c1,0,0,0,0,0,0,-
O=S(=O)(c1ccc(NC(=S)Nc2ccc3c(c2)OCO3)cc1)N1CCOCC1,0,0,0,44,0,0,0
Cc1cccc(OCCC(=O)Nc2c(C)n(C)n(-c3ccccc3)c2=O)c1,0,0,0,42,0,0,0
CC1OC(Nc2ccc(N=Nc3ccccc3)cc2)C(O)C(O)C1O (stereo not drawn),0,0,0,0,0,0,-
O=C(COc1ccccc1Cl)N(Cc1cccs1)C1CCS(=O)(=O)C1 (stereo not drawn),0,0,0,0,0,0,-
NS(=O)(=O)c1ccc(N2N=C(c3ccccc3)CC2c2ccccc2Cl)cc1 (stereo not drawn),-,-,0,0,-,0,-
O=[N+]([O-])c1ccc(S(=O)(=O)N2CCN(c3ccc(N4CCOCC4)nn3)CC2)cc1,0,-,0,0,0,0,-
CCCC[C@@H]1Cc2[nH][nH]c(=O)c2[C@H](c2ccc3ccccc3c2)O1,-,-,-,0,-,0,-
CC(c1ccccc1)N1CC(C(=O)N2CCCC(C(N)=O)C2)CC1=O (stereo not drawn),0,-,0,0,0,0,-
COc1ccccc1OCCCn1c(=O)oc2ccc(C)cc21,0,0,0,41,0,0,0
COc1ccc(C(=O)OCCCN(C)C)cc1OC,0,0,0,41,0,0,0
CCOC(=O)Cn1ccc(NC(=O)c2ccc3c(c2)OCO3)n1,0,0,0,0,0,0,-
COc1ccc(-c2cc(C(=O)Oc3ccc([N+](=O)[O-])cc3)c3ccccc3n2)cc1,0,0,0,0,0,0,-
Cc1ccc(CNC(=O)c2ccc(N3CCC4(CC3)CC(c3ccccc3)=NO4)c(NC(=O)c3ccc(Cl)c([N+](=O)[O-])c3)c2)cc1,0,-,0,0,0,0,-
NC(=O)c1ccc(NCCc2cccs2)cc1,-,-,-,0,-,0,-
CS(=O)(=O)c1ccc(NC(=O)CCCc2nc3ccccc3c(=O)[nH]2)cc1,0,-,0,54,0,0,0
O=c1oc2ccccc2nc1/C=C(O)/C=C/c1ccc(F)cc1,0,0,0,47,0,0,0
c1ccc(-c2nnc3nc(N4CCCCC4)nc(N4CCCCC4)n23)cc1,-,-,-,0,-,0,-
CC(C)C1Cc2c(sc3ncnc(NN)c23)CO1 (stereo not drawn),0,0,0,42,0,0,0
SMILES,SENP6 block,HSP90 inh,SENP7 block,SENP8 block-1,SENP8 block-2,SENP1 inh,SENP8 inh conf
CCOc1ccc(OCC(=O)Nc2ccc(S(=O)(=O)Nc3cc(C)nc(C)n3)cc2)cc1,0,0,0,42,0,0,0
CS(=O)(=O)NCc1csc(-c2ccccc2)n1,0,0,0,44,0,0,0
Nc1c(Cl)cc2c(c1Br)Cc1ccccc1-2,-,-,-,0,-,0,-
Cc1ccc(S(=O)(=O)NN=Cc2ccccc2Cl)cc1,-,-,-,0,-,0,-
COc1ccccc1-c1nnc(SCC(=O)Nc2ccc(N3CCOCC3)cc2)n1N,0,-,0,0,0,0,-
O=C1CC(SC(=S)C2CCCC2=O)C(=O)N1 (stereo not drawn),-,-,-,41,-,0,0
CCc1ccc2c(c1)c1nc(C)sc1n2CC,0,0,0,96,0,0,0
CN(C)c1ccc(NC(=S)c2ccc3ccccc3n2)cc1,0,0,0,42,0,0,0
Cn1ncc(Cl)c1C(=O)Nc1ccc2c(c1)CCC2,0,0,0,0,0,0,-
Cc1[nH][nH]c(=O)c1C(c1c(C)[nH][nH]c1=O)c1cn(Cc2ccc(Cl)c(Cl)c2)c2ccccc12,-,0,-,73,-,0,68
Cc1ccc(C)c(NC(=S)c2ccc3ccccc3n2)c1,0,0,0,0,0,0,-
O=[N+]([O-])c1cccc(C(=Nc2cccc(Cl)c2)NO)c1,0,0,0,41,0,0,0
Oc1cccc(/C=N/N(Cc2ccccc2)c2ccccc2)c1,0,0,0,0,0,0,-
COc1ccc(-c2nc3ccccc3n2Cc2ccccc2)cc1,0,0,0,0,0,0,-
O=C(CCC(=O)N1CCc2ccccc2C1)N1CCN(S(=O)(=O)c2ccccc2)CC1,0,0,0,43,0,0,64
CCOC(=O)C1=C(CN2CCSCC2)NC(=O)NC1c1cccc([N+](=O)[O-])c1 (stereo not drawn),0,0,0,44,0,0,0
COc1ccc(NCC(=O)N/N=C2\CCc3ccccc32)cc1,0,0,0,40,0,0,0
S=C(Nc1cccc(Cl)c1)N(CCCN1CCCC1)Cc1cccn1Cc1ccc(Cl)cc1,0,0,0,40,0,0,0
COc1cc(C=NNc2ccccc2)ccc1OC(=O)c1ccccc1,-,-,-,0,-,0,-
CCCN1CCc2c(sc(NC(=O)C3CCN(S(=O)(=O)c4cccs4)CC3)c2C(N)=O)C1,0,-,0,0,0,0,-
OC[C@H]1O[C@H](OCc2ccccc2)[C@H](O[C@@H]2OC[C@@H](O)[C@H](O)[C@H]2O)[C@@H](O)[C@@H]1O,0,-,0,42,0,0,0
Cc1ccc(NC(=O)Cn2nc(-c3ccco3)ccc2=O)cc1Cl,0,0,0,0,0,0,-
CS(=O)(=O)N1CCN(CC(=O)NC2CCCCC2)CC1,0,0,0,0,0,0,-
Cc1noc(C)c1C(=O)OCC(=O)c1ccc[nH]1,0,0,0,0,0,0,-
CCOc1ccc(S(=O)(=O)N2CCC(C(=O)OC(C)C(=O)NC3CCCCC3C)CC2)cc1 (stereo not drawn),0,-,0,0,0,0,-
COc1ccc(N2C(=O)CC(Nc3cccc([N+](=O)[O-])c3)C2=O)cc1 (stereo not drawn),0,0,0,47,0,0,0
Cc1oc(C(C)(C)C)cc1C(=O)Nc1cccc(C(=O)O)c1,0,0,0,0,0,0,-
O=C(c1ccc(F)cc1)c1ccc(N2CCCCC2)cc1,0,0,0,0,0,0,-
Cc1cccc(NC(=O)Cc2ccc(F)cc2)c1,0,0,0,42,0,0,0
